Assay results: ChEMBL document CHEMBL1124728, “Small peptide inhibitors of smooth muscle myosin light chain kinase” (J Med Chem, 1990)
Non-standard residues stand in square brackets, D forms with d. Residues, ends and D or L forms follow the SMILES beside them. ξ: configuration not given here. *: point of attachment. Tyr(3,5-I2) = N[C@@H](Cc1cc(I)c(O)c(I)c1)C(=O)O; Bip = N[C@@H](Cc1ccc(-c2ccccc2)cc1)C(=O)O; Tyr(3-I) = N[C@@H](Cc1ccc(O)c(I)c1)C(=O)O; Dip = N[C@H](C(=O)O)C(c1ccccc1)c1ccccc1; 1Nal = N[C@@H](Cc1cccc2ccccc12)C(=O)O; 2Nal = N[C@@H](Cc1ccc2ccccc2c1)C(=O)O; Cha = N[C@@H](CC1CCCCC1)C(=O)O; OCH2CH2Ph = c1ccc(CCO*)cc1; ξαMeS = CC(N)(CO)C(=O)O; X3 = c1ccc(CCCCO*)cc1; NHBn = c1ccc(CN*)cc1; OBn = c1ccc(CO*)cc1; X2 = CCCCO*

target: Myosin light chain kinase, smooth muscle (Gallus gallus) (UniProt P11799); experiment: Inhibition of native form of myosin light chain kinase at from chicken gizzard 100 uM
Sequence (P11799 whole entry): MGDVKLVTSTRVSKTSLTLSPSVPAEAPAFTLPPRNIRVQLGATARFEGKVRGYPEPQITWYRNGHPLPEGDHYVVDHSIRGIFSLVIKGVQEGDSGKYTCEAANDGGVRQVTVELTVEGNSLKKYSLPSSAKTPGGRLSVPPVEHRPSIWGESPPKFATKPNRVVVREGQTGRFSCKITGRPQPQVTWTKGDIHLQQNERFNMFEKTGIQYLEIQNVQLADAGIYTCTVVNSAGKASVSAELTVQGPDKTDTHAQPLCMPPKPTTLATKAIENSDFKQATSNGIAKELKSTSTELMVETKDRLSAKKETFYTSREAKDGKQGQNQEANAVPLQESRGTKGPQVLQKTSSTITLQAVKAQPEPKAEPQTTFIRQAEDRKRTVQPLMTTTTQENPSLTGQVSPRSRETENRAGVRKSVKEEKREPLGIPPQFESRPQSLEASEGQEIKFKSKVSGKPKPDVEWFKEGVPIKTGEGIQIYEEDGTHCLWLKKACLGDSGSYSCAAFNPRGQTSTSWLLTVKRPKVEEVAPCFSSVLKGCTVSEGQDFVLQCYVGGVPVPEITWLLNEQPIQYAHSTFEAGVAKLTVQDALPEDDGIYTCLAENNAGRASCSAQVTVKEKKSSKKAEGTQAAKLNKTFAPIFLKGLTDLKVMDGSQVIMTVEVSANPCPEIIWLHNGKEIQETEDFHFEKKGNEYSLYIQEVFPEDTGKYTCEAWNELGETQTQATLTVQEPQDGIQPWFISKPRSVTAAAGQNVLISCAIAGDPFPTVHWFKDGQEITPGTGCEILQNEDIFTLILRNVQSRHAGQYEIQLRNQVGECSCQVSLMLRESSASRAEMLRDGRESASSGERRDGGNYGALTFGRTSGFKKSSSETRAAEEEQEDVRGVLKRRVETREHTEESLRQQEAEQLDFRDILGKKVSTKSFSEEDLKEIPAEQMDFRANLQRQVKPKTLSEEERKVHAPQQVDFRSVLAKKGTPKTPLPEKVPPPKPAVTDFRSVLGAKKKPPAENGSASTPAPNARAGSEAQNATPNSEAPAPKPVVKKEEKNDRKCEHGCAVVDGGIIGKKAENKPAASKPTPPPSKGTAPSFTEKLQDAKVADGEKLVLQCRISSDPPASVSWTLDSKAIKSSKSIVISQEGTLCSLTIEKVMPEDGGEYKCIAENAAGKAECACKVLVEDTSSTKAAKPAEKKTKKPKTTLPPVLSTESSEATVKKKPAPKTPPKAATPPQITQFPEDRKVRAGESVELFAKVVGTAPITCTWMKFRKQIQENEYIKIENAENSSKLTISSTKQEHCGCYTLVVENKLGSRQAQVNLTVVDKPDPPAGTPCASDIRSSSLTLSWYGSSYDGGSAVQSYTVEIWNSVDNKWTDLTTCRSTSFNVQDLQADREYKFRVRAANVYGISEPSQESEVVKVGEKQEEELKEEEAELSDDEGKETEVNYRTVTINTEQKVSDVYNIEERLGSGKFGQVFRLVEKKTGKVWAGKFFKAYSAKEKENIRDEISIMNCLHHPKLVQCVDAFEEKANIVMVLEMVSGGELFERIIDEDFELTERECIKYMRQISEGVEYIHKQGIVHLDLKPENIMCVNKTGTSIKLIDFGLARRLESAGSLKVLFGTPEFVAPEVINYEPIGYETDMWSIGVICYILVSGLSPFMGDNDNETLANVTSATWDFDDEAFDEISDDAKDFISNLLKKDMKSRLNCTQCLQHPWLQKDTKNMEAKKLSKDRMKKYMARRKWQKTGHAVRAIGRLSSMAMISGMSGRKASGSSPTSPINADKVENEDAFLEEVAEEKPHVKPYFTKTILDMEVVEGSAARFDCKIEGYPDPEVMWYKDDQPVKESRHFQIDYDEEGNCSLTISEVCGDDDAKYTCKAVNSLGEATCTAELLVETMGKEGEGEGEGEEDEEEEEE
Method in brief: (§1)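 Native calmodulin-dependent gizzard MLCK, over 95% homogeneous, with 200 nM calmodulin, 1 mM EGTA and about 200 μM excess free Ca2+. Started with ATP and stopped with HCl; phosphocellulose filter counting. Graphical IC50 from duplicates at four concentrations, or % inhibition at a single concentration.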

Row | Structure (SMILES) | inhibition [%]
1 | CC(C)[C@@H](NC(=O)[C@H](CC(N)=O)NC(=O)[C@@H](N)CO)C(=O)N[C@@H](Cc1ccccc1)C(=O)N[C@@H](C)C(=O)OCc1ccccc1 | 0
2 | CC(C)[C@H](NC(=O)[C@H](CC(N)=O)NC(=O)CN)C(=O)N[C@@H](Cc1ccccc1)C(=O)N[C@@H](C)C(=O)OCc1ccccc1 (H-GNVFA-OBn) | 37
3 | CC(C)[C@H](NC(=O)[C@H](CCC(N)=O)NC(=O)[C@@H](N)CO)C(=O)N[C@@H](Cc1ccccc1)C(=O)N[C@@H](C)C(=O)OCc1ccccc1 (H-SQVFA-OBn) | 32
4 | CC(C)[C@H](NC(=O)[C@@H](CC(N)=O)NC(=O)[C@H](N)CO)C(=O)N[C@@H](Cc1ccccc1)C(=O)N[C@@H](C)C(=O)OCc1ccccc1 | 14

target: T1, Myosin light chain kinase, smooth muscle (Gallus gallus, UniProt P11799); experiment: Inhibition of calmodulin-independent form of myosin light chain kinase isolated from chicken gizzard.
T1 sequence (P11799 whole entry): as above
Method in brief: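 Chicken gizzard MLCK made calmodulin-independent by limited trypsin digestion. It was started with ATP and stopped with HCl. Phosphate in substrate was counted on phosphocellulose filters. IC50 was read graphically from duplicates at four concentrations and reported as the mean, or as % inhibition at one concentration.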

Row | Structure (SMILES) | IC50 [µM]
5 | CC(C)[C@H](NC(=O)[C@H](CC(N)=O)NC(=O)[C@@H](N)CO)C(=O)N[C@@H](Cc1ccc(-c2ccccc2)cc1)C(=O)N[C@@H](C)C(=O)OCc1ccccc1 (H-SNV[Bip]A-OBn) | 5
6 | CC(C)[C@H](NC(=O)[C@H](CC(N)=O)NC(=O)[C@@H](N)CO)C(=O)N[C@@H](Cc1cccc2ccccc12)C(=O)N[C@@H](C)C(=O)OCc1ccccc1 (H-SNV[1Nal]A-OBn) | 2
7 | CC(C)[C@@H](CN[C@@H](Cc1ccccc1)C(=O)N[C@@H](C)C(=O)OCc1ccccc1)NC(=O)[C@H](CC(N)=O)NC(=O)[C@@H](N)CO | 262
8 | CC(C)[C@H](NC(=O)[C@H](CC(N)=O)NC(=O)[C@H](N)CO)C(=O)N[C@@H](Cc1ccccc1)C(=O)N[C@@H](C)C(=O)OCc1ccccc1 | 12
9 | CC(C)[C@H](NC(=O)[C@H](CC(N)=O)NC(=O)[C@@H](N)CO)C(=O)N[C@@H](Cc1ccccc1)C(=O)N[C@@H](C)C(=O)OCCc1ccccc1 (H-SNVFA-OCH2CH2Ph) | 50
10 | CC(C)[C@@H](NC(=O)[C@@H](CC(N)=O)NC(=O)[C@@H](N)CO)C(=O)N[C@@H](Cc1ccccc1)C(=O)N[C@@H](C)C(=O)OCc1ccccc1 | 186
11 | CC(C)[C@H](NC(=O)[C@H](CC(N)=O)NC(=O)[C@@H](N)CO)C(=O)N[C@H](Cc1ccccc1)C(=O)N[C@@H](C)C(=O)OCc1ccccc1 | 75
12 | CC(C)[C@H](NC(=O)[C@H](CC(N)=O)NC(=O)[C@@H](N)CO)C(=O)N[C@@H](Cc1ccccc1)C(=O)N[C@@H](C)C(=O)NCc1ccccc1 (H-SNVFA-NHBn) | 16
13 | CC(C)[C@H](NC(=O)[C@@H](NC(=O)[C@@H](N)CO)C(C)C)C(=O)N[C@@H](Cc1ccccc1)C(=O)N[C@@H](C)C(=O)OCc1ccccc1 (H-SVVFA-OBn) | 24
14 | C[C@H](NC(=O)[C@H](Cc1ccccc1)NC(=O)[C@@H](NC(=O)[C@H](CC(N)=O)NC(=O)[C@@H](N)CO)[C@@H](C)O)C(=O)OCc1ccccc1 (H-SNTFA-OBn) | 190
15 | CC(C)[C@H](NC(=O)[C@H](CC(N)=O)NC(=O)[C@@H](N)CO)C(=O)N[C@H](CCCCc1ccccc1)Cc1ccccc1 | 12
16 | CC(C)[C@H](NC(=O)[C@H](CC(N)=O)NC(=O)[C@@H](N)CO)C(=O)N[C@H](/C=C/C=C/c1ccccc1)Cc1ccccc1 | 3.9
17 | CCCCOC(=O)[C@H](C)NC(=O)[C@H](Cc1ccccc1)NC(=O)[C@@H](NC(=O)[C@H](CC(N)=O)NC(=O)[C@@H](N)CO)C(C)C (H-SNVFA-X2) | 185
18 | CC(C)[C@H](NC(=O)[C@H](CC(N)=O)NC(=O)[C@@H](N)CO)C(=O)N[C@H](/C=C\[C@@H](C)COCc1ccccc1)Cc1ccccc1 | 17
19 | CC(C)[C@H](NC(=O)[C@H](CC(N)=O)NC(=O)[C@@H](N)CO)C(=O)N[C@@H](Cc1ccccc1)C(=O)N[C@H](C)C(=O)OCc1ccccc1 | 64
20 | CC(C)[C@H](NC(=O)[C@H](CC(N)=O)NC(=O)[C@@H](N)CO)C(=O)N[C@H](/C=C/[C@@H](C)COCc1ccccc1)Cc1ccccc1 | 23
21 | CC(C)[C@H](NC(=O)[C@H](C)NC(=O)[C@@H](N)CO)C(=O)N[C@@H](Cc1ccccc1)C(=O)N[C@@H](C)C(=O)OCc1ccccc1 (H-SAVFA-OBn) | 18
22 | CC(C)[C@@H](/C=C/[C@@H](Cc1ccccc1)C(=O)N[C@@H](C)C(=O)OCc1ccccc1)NC(=O)[C@H](CC(N)=O)NC(=O)[C@@H](N)CO | 36
23 | CC(C)[C@H](/C=C/[C@H](CC(N)=O)NC(=O)[C@@H](N)CO)C(=O)N[C@@H](Cc1ccccc1)C(=O)N[C@@H](C)C(=O)NCc1ccccc1 | 278
24 | CC(C)[C@H](NC(=O)[C@H](CC(N)=O)NC(=O)[C@@H](N)CO)C(=O)N[C@H](/C=C/C(CCCc1ccccc1)CCCc1ccccc1)Cc1ccccc1 | 0.6

target: T1, Myosin light chain kinase, smooth muscle; experiment: Inhibition of native form of chicken MLCK (myosin light chain kinase); method in brief: as §1

Row | Structure (SMILES) | IC50 [µM]
25 | CC(C)[C@H](NC(=O)[C@H](CC(N)=O)NC(=O)[C@@H](N)CO)C(=O)N[C@@H](Cc1ccc(O)c(I)c1)C(=O)N[C@@H](C)C(=O)OCc1ccccc1 (H-SNV[Tyr(3-I)]A-OBn) | 1
26 | CC(C)[C@H](NC(=O)[C@H](CC(N)=O)NC(=O)[C@@H](N)CO)C(=O)N[C@@H](Cc1ccccc1)C(=O)N[C@@H](C)C(=O)OCCCCc1ccccc1 (H-SNVFA-X3) | 19
27 | CC(C)[C@H](NC(=O)[C@H](CC(N)=O)NC(=O)[C@@H](N)CO)C(=O)N[C@@H](Cc1ccc(-c2ccccc2)cc1)C(=O)N[C@@H](C)C(=O)OCc1ccccc1 (H-SNV[Bip]A-OBn) | 1
28 | CC(C)[C@H](NC(=O)[C@H](CC(N)=O)NC(=O)[C@@H]1CCCN1)C(=O)N[C@@H](Cc1ccccc1)C(=O)N[C@@H](C)C(=O)OCc1ccccc1 (H-PNVFA-OBn) | 200
29 | CC(C)[C@H](NC(=O)[C@H](CC(N)=O)NC(=O)[C@@H](N)CO)C(=O)N[C@@H](Cc1cc(I)c(O)c(I)c1)C(=O)N[C@@H](C)C(=O)OCc1ccccc1 (H-SNV[Tyr(3,5-I2)]A-OBn) | 7
30 | CSCC[C@H](N)C(=O)N[C@@H](CC(N)=O)C(=O)N[C@H](C(=O)N[C@@H](Cc1ccccc1)C(=O)N[C@@H](C)C(=O)OCc1ccccc1)C(C)C (H-MNVFA-OBn) | 76
31 | CC(C)[C@H](NC(=O)[C@H](CC(N)=O)NC(=O)[C@@H](N)CO)C(=O)N[C@@H](Cc1cccc2ccccc12)C(=O)N[C@@H](C)C(=O)OCc1ccccc1 (H-SNV[1Nal]A-OBn) | 2
32 | CC(C)C[C@H](NC(=O)[C@H](CC(N)=O)NC(=O)[C@@H](N)CO)C(=O)N[C@@H](Cc1ccccc1)C(=O)N[C@@H](C)C(=O)OCc1ccccc1 (H-SNLFA-OBn) | 3
33 | CC(C)[C@H](NC(=O)[C@H](CC(N)=O)NC(=O)[C@@H](N)CO)C(=O)N[C@@H](Cc1ccc(O)cc1)C(=O)N[C@@H](C)C(=O)OCc1ccccc1 (H-SNVYA-OBn) | 45
34 | CC(C)[C@H](NC(=O)[C@H](CC(N)=O)NC(=O)[C@H](N)CO)C(=O)N[C@@H](Cc1ccccc1)C(=O)N[C@@H](C)C(=O)OCc1ccccc1 | 5
35 | CC(C)[C@H](NC(=O)[C@H](CC(N)=O)NC(=O)[C@H](CO)NC(=O)[C@@H](NC(=O)[C@H](C)N)[C@@H](C)O)C(=O)N[C@@H](Cc1ccccc1)C(=O)N[C@@H](C)C(=O)OCc1ccccc1 (H-ATSNVFA-OBn) | 31
36 | CC(C)[C@H](NC(=O)CNC(=O)[C@@H](N)CO)C(=O)N[C@@H](Cc1ccccc1)C(=O)N[C@@H](C)C(=O)OCc1ccccc1 (H-SGVFA-OBn) | 450
37 | CC(C)[C@H](NC(=O)[C@H](CC(N)=O)NC(=O)[C@@H](N)CO)C(=O)N[C@@H](Cc1ccccc1)C(=O)N[C@@H](C)C(=O)OCCc1ccccc1 (H-SNVFA-OCH2CH2Ph) | 15
38 | CC(C)[C@H](NC(=O)[C@H](CC(N)=O)NC(=O)[C@@H](N)CO)C(=O)N[C@@H](Cc1ccccc1)C(=O)N[C@@H](CO)C(=O)OCc1ccccc1 (H-SNVFS-OBn) | 43
39 | CC(C)[C@@H](NC(=O)[C@@H](CC(N)=O)NC(=O)[C@H](N)CO)C(=O)N[C@H](Cc1ccccc1)C(=O)N[C@H](C)C(=O)OCc1ccccc1 | 12
40 | CC(C)[C@H](NC(=O)[C@H](CC(N)=O)NC(=O)[C@@H](N)CO)C(=O)N[C@@H](Cc1ccc2ccccc2c1)C(=O)N[C@@H](C)C(=O)OCc1ccccc1 (H-SNV[2Nal]A-OBn) | 12
41 | CC(C)[C@H](NC(=O)[C@H](CC(N)=O)NC(=O)[C@@H](N)CO)C(=O)N[C@@H](Cc1ccccc1)C(=O)OCc1ccccc1 (H-SNVF-OBn) | 160
42 | CC(C)[C@H](NC(=O)[C@H](CC(N)=O)NC(=O)[C@@H](N)CO)C(=O)N[C@@H](CC1CCCCC1)C(=O)N[C@@H](C)C(=O)OCc1ccccc1 (H-SNV[Cha]A-OBn) | 12
43 | CC(C)[C@H](NC(=O)[C@H](CC(N)=O)NC(=O)[C@@H](N)CO)C(=O)N[C@H](C(=O)N[C@@H](C)C(=O)OCc1ccccc1)C(c1ccccc1)c1ccccc1 (H-SNV[Dip]A-OBn) | 6
44 | CC(C)[C@H](NC(=O)[C@H](CC(N)=O)NC(=O)[C@@H](N)CS)C(=O)N[C@@H](Cc1ccccc1)C(=O)N[C@@H](C)C(=O)OCc1ccccc1 (H-CNVFA-OBn) | 8
45 | CC(C)[C@H](NC(=O)[C@H](CC(N)=O)NC(=O)[C@@H](N)CO)C(=O)N[C@@H](Cc1ccccc1)C(=O)N[C@@H](C)C(=O)NCc1ccccc1 (H-SNVFA-NHBn) | 15
46 | CC(C)[C@H](NC(=O)[C@H](CC(N)=O)NC(=O)[C@@H]1C[C@H](O)CN1)C(=O)N[C@@H](Cc1ccccc1)C(=O)N[C@@H](C)C(=O)OCc1ccccc1 | 56
47 | CC(C)[C@H](NC(=O)[C@H](CC(N)=O)NC(=O)[C@H](CO)NC(=O)[C@@H](NC(=O)[C@H](C)NC(=O)[C@@H](N)CCCNC(=N)N)[C@@H](C)O)C(=O)N[C@@H](Cc1ccccc1)C(=O)N[C@@H](C)C(=O)OCc1ccccc1 (H-RATSNVFA-OBn) | 38
48 | CC(C)[C@H](NC(=O)[C@H](CC(N)=O)NC(=O)C(C)(N)CO)C(=O)N[C@@H](Cc1ccccc1)C(=O)N[C@@H](C)C(=O)OCc1ccccc1 (stereo partly drawn) (H-[ξαMeS]NVFA-OBn) | 350
49 | C[C@H](NC(=O)[C@H](Cc1ccccc1)NC(=O)[C@H](Cc1ccccc1)NC(=O)[C@H](CC(N)=O)NC(=O)[C@@H](N)CO)C(=O)OCc1ccccc1 (H-SNFFA-OBn) | 50
50 | CSCC[C@H](NC(=O)[C@H](CC(N)=O)NC(=O)[C@@H](N)CO)C(=O)N[C@@H](Cc1ccccc1)C(=O)N[C@@H](C)C(=O)OCc1ccccc1 (H-SNMFA-OBn) | 30
51 | CC(C)[C@H](NC(=O)[C@H](CC(N)=O)NC(=O)[C@H](CO)NC(=O)[C@@H](N)[C@@H](C)O)C(=O)N[C@@H](Cc1ccccc1)C(=O)N[C@@H](C)C(=O)OCc1ccccc1 (H-TSNVFA-OBn) | 15
52 | CC(C)[C@H](NC(=O)[C@H](CC(N)=O)NC(=O)[C@@H](N)[C@@H](C)O)C(=O)N[C@@H](Cc1ccccc1)C(=O)N[C@@H](C)C(=O)OCc1ccccc1 (H-TNVFA-OBn) | 18
53 | CC(C)[C@H](NC(=O)[C@H](CC(N)=O)NC(=O)[C@@H](N)CO)C(=O)N[C@@H](Cc1c[nH]c2ccccc12)C(=O)N[C@@H](C)C(=O)OCc1ccccc1 (H-SNVWA-OBn) | 6
